Reference: publication PMC6468299 (Nucleic Acids Research, 2019)

What was measured:
[1] = target: T1, DNA polymerase γ (Pol-γ) (Homo sapiens, UniProt P54098); test: DNA polymerase inhibition assay, Pol-γ; assay type: biochemical; conditions: 1 h, 3H-dTTP incorporation
T1 sequence (P54098 1-1239): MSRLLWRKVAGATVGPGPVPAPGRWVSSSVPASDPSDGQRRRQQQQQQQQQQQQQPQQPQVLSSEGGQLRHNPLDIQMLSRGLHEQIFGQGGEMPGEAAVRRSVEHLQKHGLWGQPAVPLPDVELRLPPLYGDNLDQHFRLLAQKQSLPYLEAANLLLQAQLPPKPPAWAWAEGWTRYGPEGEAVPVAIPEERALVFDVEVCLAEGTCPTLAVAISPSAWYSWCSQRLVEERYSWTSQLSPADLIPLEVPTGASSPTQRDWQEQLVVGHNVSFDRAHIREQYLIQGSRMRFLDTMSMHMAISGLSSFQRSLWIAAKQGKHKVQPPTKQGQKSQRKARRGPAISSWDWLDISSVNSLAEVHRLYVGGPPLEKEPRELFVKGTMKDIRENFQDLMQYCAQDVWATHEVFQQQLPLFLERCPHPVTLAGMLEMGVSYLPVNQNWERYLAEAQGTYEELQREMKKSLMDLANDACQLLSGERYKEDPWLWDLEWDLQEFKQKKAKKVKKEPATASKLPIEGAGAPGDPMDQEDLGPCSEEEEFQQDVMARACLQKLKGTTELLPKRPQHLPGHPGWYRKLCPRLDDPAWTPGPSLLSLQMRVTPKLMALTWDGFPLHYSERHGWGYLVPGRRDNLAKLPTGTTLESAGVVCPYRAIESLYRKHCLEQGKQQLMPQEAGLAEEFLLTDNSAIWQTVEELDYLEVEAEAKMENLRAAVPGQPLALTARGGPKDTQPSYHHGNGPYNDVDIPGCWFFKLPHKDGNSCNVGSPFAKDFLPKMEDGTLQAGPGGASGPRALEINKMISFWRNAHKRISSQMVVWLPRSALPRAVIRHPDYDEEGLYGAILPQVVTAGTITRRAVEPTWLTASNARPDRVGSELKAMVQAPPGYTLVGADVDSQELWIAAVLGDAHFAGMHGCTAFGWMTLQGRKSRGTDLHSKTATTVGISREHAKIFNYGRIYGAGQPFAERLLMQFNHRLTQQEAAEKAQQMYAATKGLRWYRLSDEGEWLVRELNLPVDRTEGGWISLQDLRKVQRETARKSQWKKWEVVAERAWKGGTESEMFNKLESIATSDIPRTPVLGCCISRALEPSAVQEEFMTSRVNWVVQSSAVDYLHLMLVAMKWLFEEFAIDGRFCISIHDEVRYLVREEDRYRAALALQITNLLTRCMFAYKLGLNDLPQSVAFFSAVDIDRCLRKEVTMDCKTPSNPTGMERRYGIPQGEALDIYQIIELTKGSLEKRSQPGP
Method in brief: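 Reactions contained 25 μM each dATP/dCTP/dGTP, 25 nM TTP plus 1 μCi ³H-TTP, 160 nM template/primer, and serially diluted test nucleotide (0–200 μM). Incubation was 1 h at 37°C, stopped with TCA (10% final). DNA was precipitated 40 min at 4°C, washed and scintillation-counted; inhibition was taken from reduced radioactivity.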

[2] = target: T2, DNA polymerase α (Pol-α) (Homo sapiens, UniProt P09884); test: DNA polymerase inhibition assay, Pol-α; assay type: biochemical; conditions: Pol-α; 1 h, 3H-dTTP incorporation
T2 sequence (P09884 1-1462): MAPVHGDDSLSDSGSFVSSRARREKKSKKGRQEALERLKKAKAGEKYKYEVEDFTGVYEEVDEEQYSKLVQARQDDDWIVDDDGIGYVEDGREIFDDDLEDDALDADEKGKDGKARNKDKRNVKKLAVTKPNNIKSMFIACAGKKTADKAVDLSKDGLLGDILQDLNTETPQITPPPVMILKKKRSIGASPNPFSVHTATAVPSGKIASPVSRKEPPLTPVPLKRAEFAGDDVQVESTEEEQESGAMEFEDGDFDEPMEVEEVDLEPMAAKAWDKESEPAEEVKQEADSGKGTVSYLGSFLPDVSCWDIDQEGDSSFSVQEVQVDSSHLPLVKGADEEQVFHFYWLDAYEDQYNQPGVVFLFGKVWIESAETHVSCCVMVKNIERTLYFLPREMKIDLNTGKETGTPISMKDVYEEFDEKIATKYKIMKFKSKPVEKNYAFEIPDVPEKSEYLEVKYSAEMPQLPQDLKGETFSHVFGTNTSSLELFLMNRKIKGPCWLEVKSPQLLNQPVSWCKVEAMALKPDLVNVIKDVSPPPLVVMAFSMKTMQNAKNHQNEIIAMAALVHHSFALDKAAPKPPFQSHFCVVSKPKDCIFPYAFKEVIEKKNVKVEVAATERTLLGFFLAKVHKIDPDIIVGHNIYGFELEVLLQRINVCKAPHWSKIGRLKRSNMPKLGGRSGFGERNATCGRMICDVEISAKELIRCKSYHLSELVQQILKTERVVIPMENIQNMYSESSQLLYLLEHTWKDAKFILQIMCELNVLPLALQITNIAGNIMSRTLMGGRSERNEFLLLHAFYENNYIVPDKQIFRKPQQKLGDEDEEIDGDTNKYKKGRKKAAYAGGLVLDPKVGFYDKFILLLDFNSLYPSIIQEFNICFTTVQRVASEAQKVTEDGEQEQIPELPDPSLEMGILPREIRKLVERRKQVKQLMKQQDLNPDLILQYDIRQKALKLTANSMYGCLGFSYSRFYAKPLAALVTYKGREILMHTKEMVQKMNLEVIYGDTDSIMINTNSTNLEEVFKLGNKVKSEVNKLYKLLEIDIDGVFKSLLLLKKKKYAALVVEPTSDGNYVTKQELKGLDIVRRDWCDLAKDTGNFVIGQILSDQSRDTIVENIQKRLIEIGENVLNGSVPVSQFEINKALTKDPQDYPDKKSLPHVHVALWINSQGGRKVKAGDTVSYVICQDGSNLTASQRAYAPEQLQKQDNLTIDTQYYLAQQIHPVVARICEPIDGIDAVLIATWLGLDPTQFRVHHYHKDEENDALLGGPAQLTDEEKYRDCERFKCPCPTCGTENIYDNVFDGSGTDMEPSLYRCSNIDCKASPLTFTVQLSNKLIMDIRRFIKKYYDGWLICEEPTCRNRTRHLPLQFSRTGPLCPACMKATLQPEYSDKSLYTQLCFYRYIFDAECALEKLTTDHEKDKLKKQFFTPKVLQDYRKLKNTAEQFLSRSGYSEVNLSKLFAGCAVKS

[3] = test system: human mitochondrial Pol-γ; conditions: absence of endogenous dNTPs; cited from earlier work

Compound	IC50 [1] [µM]	IC90 [1] [µM]	IC50 [2] [µM]	IC90 [2] [µM]	misincorporation frequency relative to the natural dTTP/dNTP [3] [%]
Nc1ccn([C@@H]2O[C@H](COP(=O)(O)OP(=O)(O)OP(=O)(O)O)[C@@H](O)[C@H]2F)c(=O)n1 [2′-F-CTP]	> 200	> 200	> 200	> 200	
Nc1nc2c(ncn2[C@@H]2O[C@H](COP(=O)(O)OP(=O)(O)OP(=O)(O)O)[C@@H](O)[C@H]2F)c(=O)[nH]1 [2′-F-GTP]	> 200	> 200	> 200	> 200	16
O=c1ccn([C@@H]2O[C@H](COP(=O)(O)OP(=O)(O)OP(=O)(O)O)[C@@H](O)[C@H]2F)c(=O)[nH]1 [2′-F-UTP]	> 200	> 200	> 200	> 200	0.5

Second part, led by results:

IC50 [1] [µM]	IC90 [1] [µM]	IC50 [2] [µM]	IC90 [2] [µM]	Compound	misincorporation frequency relative to the natural dTTP/dNTP [3] [%]
> 200	> 200	> 200	> 200	Nc1ncnc2c1ncn2[C@@H]1O[C@H](COP(=O)(O)OP(=O)(O)OP(=O)(O)O)[C@@H](O)[C@H]1F [2′-F-ATP]	
1.04	13.4	0.27	13.7	O=c1[nH]c(=O)n([C@@H]2O[C@H](COP(=O)(O)OP(=O)(O)OP(=O)(O)O)[C@@H](O)[C@@H]2F)cc1I [FIAU-TP, fialuridine triphosphate, reference compound]	125
